Test results taken from ChEMBL document CHEMBL1150273, “Aza-peptidyl Michael acceptors. A new class of potent and selective inhibitors of asparaginyl endopeptidases (legumains) from evolutionarily diverse pathogens” (J Med Chem, 2008).
The source made the active and inactive calls. The calls are words filed in the database; no cut-off is given here.

Key:
[1] = biological target: T1, Caspase-6 (Homo sapiens) (UniProt P55212); assay: Inhibition of caspase 6 assessed as ratio of pseudo-first-order inhibition rate constant to inhibitor concentration
T1 sequence (whole entry): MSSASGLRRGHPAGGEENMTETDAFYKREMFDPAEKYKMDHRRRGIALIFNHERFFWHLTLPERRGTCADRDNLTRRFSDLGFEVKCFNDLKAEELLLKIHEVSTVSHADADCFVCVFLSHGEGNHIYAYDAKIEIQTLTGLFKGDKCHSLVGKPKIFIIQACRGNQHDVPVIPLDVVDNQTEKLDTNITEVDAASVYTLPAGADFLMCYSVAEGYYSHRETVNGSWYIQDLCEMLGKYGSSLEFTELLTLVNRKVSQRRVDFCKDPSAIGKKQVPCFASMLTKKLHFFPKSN
Method in brief: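 Caspase-6 at 5 nM final, assayed in the same Pipes/NaCl/CHAPS/sucrose/DTT buffer, pH 7.2, 37 °C with Ac-Asp-Glu-Val-Asp-AMC by the progress curve method; inhibitor stocks 5 × 10^-3 to 2.42 × 10^-6 M in DMSO; rates corrected for substrate using KM 236.35 µM.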

[2] = Stability assessed as half life in citrate phosphate buffer at pH 5.8 in presence of dithiothreitol; format: physicochemical; conditions: citrate phosphate buffer with dithiothreitol
[3] = biological target: T2, Calpain-1 catalytic subunit (Homo sapiens) (UniProt P07384); assay: Inhibition of calpain 1 assessed as ratio of pseudo-first-order inhibition rate constant to inhibitor concentration
T2 sequence (whole entry): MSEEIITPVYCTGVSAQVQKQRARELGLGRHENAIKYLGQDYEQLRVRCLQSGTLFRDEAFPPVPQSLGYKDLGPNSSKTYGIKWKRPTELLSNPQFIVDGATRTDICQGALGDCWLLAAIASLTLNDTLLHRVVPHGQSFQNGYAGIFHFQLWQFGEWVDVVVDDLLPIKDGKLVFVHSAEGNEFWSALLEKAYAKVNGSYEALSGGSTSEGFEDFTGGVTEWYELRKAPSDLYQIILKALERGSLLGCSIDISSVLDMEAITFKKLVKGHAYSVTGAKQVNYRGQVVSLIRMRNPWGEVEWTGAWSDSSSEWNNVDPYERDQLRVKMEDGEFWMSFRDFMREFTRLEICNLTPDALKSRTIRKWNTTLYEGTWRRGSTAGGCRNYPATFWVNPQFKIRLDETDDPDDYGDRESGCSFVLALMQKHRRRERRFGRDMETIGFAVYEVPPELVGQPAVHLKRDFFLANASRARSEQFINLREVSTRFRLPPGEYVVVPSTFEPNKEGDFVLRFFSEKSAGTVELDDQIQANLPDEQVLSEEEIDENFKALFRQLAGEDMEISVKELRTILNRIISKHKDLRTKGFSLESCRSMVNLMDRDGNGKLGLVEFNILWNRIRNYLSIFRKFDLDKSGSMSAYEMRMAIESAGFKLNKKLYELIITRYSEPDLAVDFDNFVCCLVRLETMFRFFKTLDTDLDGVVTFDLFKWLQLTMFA

[4] = system: Schistosoma mansoni; assay: Inhibition of Schistosoma mansoni AE assessed as ratio of pseudo-first-order inhibition rate constant to inhibitor concentration
Method in brief: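 Autoactivated recombinant SmAE added to six inhibitor concentrations (0–1 µM final) in 0.1 M citrate phosphate, 2 mM DTT, pH 6.8 with 20 µM Cbz-Ala-Ala-Asn-AMC; progress followed every 2 s for 30 min at 25 °C (ex 355, em 460 nm); kobs/[I] by nonlinear regression, corrected for substrate by factor 1.33.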

CCOC(=O)/C=C/C(=O)N(CC(N)=O)NC(=O)[C@H](C)NC(=O)[C@H](C)NC(=O)OCc1ccccc1
Activity [1]: inactive
half-life [2]: 0.317 h
Activity [3]: inactive

C[C@H](NC(=O)OCc1ccccc1)C(=O)N[C@@H](C)C(=O)NN(CC(N)=O)C(=O)/C=C/C(=O)N(Cc1ccccc1)Cc1ccccc1
Ratio [4]: 5800 M⁻¹ s⁻¹
Activity [1]: inactive
Ratio [3]: < 1 M⁻¹ s⁻¹

C[C@H](NC(=O)OCc1ccccc1)C(=O)N[C@@H](C)C(=O)NN(CC(N)=O)C(=O)/C=C/C(=O)N(C)Cc1ccccc1
Activity [1]: inactive
half-life [2]: 6.27 h
Activity [3]: inactive

C[C@H](NC(=O)OCc1ccccc1)C(=O)N[C@@H](C)C(=O)NN(CC(N)=O)C(=O)/C=C/C(=O)N(C)Cc1cccc2ccccc12
Ratio [4]: 16900 M⁻¹ s⁻¹
Activity [1]: inactive
Activity [3]: inactive
